Consider 11 compounds from ChEMBL document CHEMBL1155937, “Substituted 3-((Z)-2-(4-nitrophenyl)-2-(1H-tetrazol-5-yl) vinyl)-4H-chromen-4-ones as novel anti-MRSA agents: synthesis, SAR, and in-vitro assessment” (Bioorg Med Chem Lett, 2008).

One may read the pKa as the pH at which an ionisable group is half protonated. Usually MIC stands for the lowest concentration found to suppress growth. Read a high MIC as a need for much substance.

Data set [1] is described as follows: pKa of the compound. The data set is classed as physicochemical.
Data set [2] has as its system Staphylococcus aureus. Put plainly: Antibacterial activity against methicillin-sensitive Staphylococcus aureus ATCC 13709 Smith after 24 hrs by twofold serial dilution method. The data set is classed as functional. The procedure, abridged:
(§1)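 CLSI agar-dilution MIC on Mueller Hinton agar with serial twofold drug dilutions. About 10⁴ CFU applied per spot by multipoint inoculator. Incubated at 35 °C and growth scored at 24 h. DMSO served as solvent control. S. aureus ATCC 29213 was the QC strain. Twofold differences were confirmed by a third repetition, and the more frequent result was reported.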

Data set [3] deals with Staphylococcus aureus. Put plainly: Antibacterial activity against methicillin-resistant Staphylococcus aureus 032 after 24 hrs by twofold serial dilution method. The data set is classed as functional. The gist of the method:
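Agar dilution MIC per CLSI on Mueller Hinton agar with serial twofold drug dilutions. About 10⁴ CFU applied per spot with a multipoint inoculator, incubated at 35 °C, and growth scored at 24 h. DMSO served as solvent control. Twofold discrepancies were confirmed by a third repetition, and the more frequent value was reported.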

The next data set deals with Enterococcus faecalis. Description: Antibacterial activity against Enterococcus faecalis ATCC 29212 after 24 hrs by twofold serial dilution method. The data set is classed as functional. As to conditions: ATCC 29212, 24 h. The procedure, abridged:
as §1

The test system of another data set is Streptococcus pneumoniae. Put plainly: Antibacterial activity against Streptococcus pneumoniae ATCC 49619 after 24 hrs by twofold serial dilution method. Format: functional. The settings on record: ATCC 49619, 24 h. The procedure, abridged:
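About 10⁴ CFU applied per spot. Incubated at 35 °C in 5% CO₂ and growth scored at 24 h. DMSO served as solvent control. Twofold differences were confirmed by a third repetition.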

Another data set relates to Escherichia coli. Put plainly: Antibacterial activity against Escherichia coli ATCC 25922 after 24 hrs by twofold serial dilution method. The data set is classed as functional. The settings on record: ATCC 25922, 24 h. The gist of the method:
as §1

Converted amounts (≈) assume the structure as drawn.

In data set [1], `O=c1c(-c2nnn[nH]2)coc2ccccc12` showed a pKa of 5.85.

With `O=c1c(/C=C(/c2ccc([N+](=O)[O-])cc2)c2nnn[nH]2)coc2ccc(Br)cc12`, the MIC in the data set with Staphylococcus aureus [2], against Staphylococcus aureus [3], in the data set with Enterococcus faecalis, against Streptococcus pneumoniae and in the data set with Escherichia coli was over 32 µg/mL each time.

For the compound `Cc1cc2occ(/C=C(/c3ccc([N+](=O)[O-])cc3)c3nnn[nH]3)c(=O)c2cc1Cl`, the MIC with Staphylococcus aureus [2] was 16 µg/mL (≈ 39 µM); in the data set with Staphylococcus aureus [3] it was 4 µg/mL (≈ 9.76 µM); in the data set with Enterococcus faecalis, 16 µg/mL (≈ 39 µM); in the data set with Streptococcus pneumoniae it was 16 µg/mL (≈ 39 µM); in the data set with Escherichia coli, over 32 µg/mL.

Consider `O=c1c(/C=C(/c2ccc([N+](=O)[O-])cc2)c2nnn[nH]2)coc2ccc(Cl)cc12`, for which the minimal inhibitory concentration (MIC) against Staphylococcus aureus [2], against Staphylococcus aureus [3], in the data set with Enterococcus faecalis, against Streptococcus pneumoniae and against Escherichia coli was over 32 µg/mL each time.

With `Cc1cc(C)c2occ(/C=C(/c3ccc([N+](=O)[O-])cc3)c3nnn[nH]3)c(=O)c2c1`, the minimal inhibitory concentration (MIC) is 8 µg/mL (≈ 20.5 µM) against Staphylococcus aureus [2]; 2 µg/mL (≈ 5.14 µM) in the data set with Staphylococcus aureus [3]; 16 µg/mL (≈ 41.1 µM) against Enterococcus faecalis; 16 µg/mL (≈ 41.1 µM) with Streptococcus pneumoniae; over 32 µg/mL against Escherichia coli.

As to `O=c1c(/C=C(/c2ccc([N+](=O)[O-])cc2)c2nnn[nH]2)coc2c(Cl)cc(Cl)cc12`, the MIC is 16 µg/mL (≈ 37.2 µM) against Staphylococcus aureus [2]; 2 µg/mL (≈ 4.65 µM) against Staphylococcus aureus [3]; 8 µg/mL (≈ 18.6 µM) against Enterococcus faecalis; 1 µg/mL (≈ 2.32 µM) in the data set with Streptococcus pneumoniae; over 32 µg/mL in the data set with Escherichia coli.

`Cc1ccc2occ(/C=C(/c3ccc([N+](=O)[O-])cc3)c3nnn[nH]3)c(=O)c2c1`: the MIC is 8 µg/mL (≈ 21.3 µM) in the data set with Staphylococcus aureus [2]; over 32 µg/mL against Staphylococcus aureus [3]; over 32 µg/mL against Enterococcus faecalis; over 32 µg/mL with Streptococcus pneumoniae; over 32 µg/mL in the data set with Escherichia coli.

For the compound `O=c1c(/C=C(/c2ccc([N+](=O)[O-])cc2)c2nnn[nH]2)coc2ccc(F)cc12`, the MIC against Staphylococcus aureus [2] is 8 µg/mL (≈ 21.1 µM); with Staphylococcus aureus [3] it was 0.5 µg/mL (≈ 1.32 µM); in the data set on Enterococcus faecalis, 4 µg/mL (≈ 10.5 µM); in the data set on Streptococcus pneumoniae, 0.5 µg/mL (≈ 1.32 µM); in the data set with Escherichia coli, over 32 µg/mL.

Consider `CC1(C)S[C@@H]2[C@H](NC(=O)[C@H](N)c3ccccc3)C(=O)N2[C@H]1C(=O)O` [AMPICILLIN], for which the MIC was 0.25 µg/mL (≈ 0.715 µM) in the data set on Staphylococcus aureus [2]; over 32 µg/mL with Staphylococcus aureus [3]; 0.5 µg/mL (≈ 1.43 µM) with Enterococcus faecalis; 0.06 µg/mL (≈ 0.172 µM) against Streptococcus pneumoniae; over 32 µg/mL in the data set with Escherichia coli.

In the case of `O=C(O)c1cn(C2CC2)c2cc(N3CCNCC3)c(F)cc2c1=O` [CIPROFLOXACIN], the MIC in the data set on Staphylococcus aureus [2] was 0.12 µg/mL (≈ 0.362 µM); against Staphylococcus aureus [3], over 32 µg/mL; in the data set with Enterococcus faecalis, 0.5 µg/mL (≈ 1.51 µM); against Streptococcus pneumoniae, 2 µg/mL (≈ 6.04 µM); with Escherichia coli, over 32 µg/mL.

Take `CC[C@H]1OC(=O)[C@H](C)[C@@H](O[C@H]2C[C@@](C)(OC)[C@@H](O)[C@H](C)O2)[C@H](C)[C@@H](O[C@@H]2O[C@H](C)C[C@H](N(C)C)[C@H]2O)[C@](C)(O)C[C@@H](C)C(=O)[C@H](C)[C@@H](O)[C@]1(C)O` [ERYTHROMYCIN]: the MIC with Staphylococcus aureus [2] was 0.5 µg/mL (≈ 0.681 µM); in the data set on Staphylococcus aureus [3] it was over 32 µg/mL; with Enterococcus faecalis, 2 µg/mL (≈ 2.73 µM); against Streptococcus pneumoniae, 0.12 µg/mL (≈ 0.164 µM); with Escherichia coli, over 32 µg/mL.
